Data on 15 compounds can be found in ChEMBL document CHEMBL4340518, “Synthesis, structure-activity relationship and in vitro pharmacodynamics of A-ring modified caged xanthones in a preclinical model of inflammatory breast cancer” (Eur J Med Chem, 2019).

The subject of experiment [1] is Breast carcinoma cell. The experiment is described as follows: Cytotoxicity against patient derived inflammatory breast cancer cell spheroids assessed as increase in spheroid dissolution at 2.5 uM incubated for 24 hrs by bright field microscopic based Spheroids MARY-X assay. Format: functional, Homo sapiens. An outline of the steps: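 MARY-X spheroids (40–100 μm) grown in MEM + 10% heat-inactivated FBS, penicillin/streptomycin, 37 °C, 5% CO2. Plated at 30–50 spheroids/well and exposed in replicates to 2.5 μM or DMSO vehicle for 24 h. Brightfield imaging scored deviation from the well-circumscribed spheroid edge, graded as no, low, moderate or complete response.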

Experiment [2] concerns Breast carcinoma cell. The experiment is described as follows: Cytotoxicity against patient derived inflammatory breast cancer cell spheroids assessed as increase in spheroid dissolution incubated for 24 hrs by bright field microscopic based Spheroids MARY-X assay. Format: functional. As to conditions: Homo sapiens. An outline of the steps:
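MARY-X spheroids (40–100 μm; MEM, 10% heat-inactivated FBS, antibiotics, 37 °C, 5% CO2) were seeded at 30–50/well. Treated in replicates for 24 h with nine concentrations, 0.25–2.25 μM in 0.25 μM steps made by serial dilution, or DMSO. ImageJ circularity from brightfield images gave dose-response curves, from which IC50 was fitted.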

Experiment [3] has as its system Breast carcinoma cell. The experiment is described as follows: Induction of apoptosis in patient derived inflammatory breast cancer cell spheroids assessed as increase in loss of well-circumscribed spheroid edge at 2.5 uM incubated for 3 hrs by bright field microscopic analysis. Format: functional, cell-based. Conditions: Homo sapiens. The method, boiled down:
(§1)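 Spheroids were embedded in Matrigel plugs (Matrigel:spheroids in medium 2:1) on coverslips and set for 30 min at 37 °C. They were exposed to 2.5 μM or DMSO for 3 h, with brightfield checks of edge loss. Plugs were fixed in 4% PFA 30 min RT, permeabilized with 2% Triton X-100 15 min, and blocked with 3% goat serum 30 min. Staining used Alexa488 anti-Ki67 (1:10) and anti-cPARP (1:100), 4 °C 24 h, then Cy5 anti-rabbit (4 µg/ml), 4 °C 24 h, and DAPI mountant. ApoTome z-stack fluorescence imaging followed.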

Experiment [4] has as its system Breast carcinoma cell. The experiment is described as follows: Induction of apoptosis in patient derived inflammatory breast cancer cell spheroids assessed as increase in pyknotic nuclei at 2.5 uM incubated for 3 hrs by DAPI staining based fluorescence microscopic analysis. Format: functional. Conditions: Homo sapiens. The method, boiled down:
as §1

Experiment [5] deals with Breast carcinoma cell. As to the kind of experiment: Induction of apoptosis in patient derived inflammatory breast cancer cell spheroids assessed as localization of cleaved PARP at 2.5 uM incubated for 3 hrs by c-PARP staining based fluorescence microscopic analysis. As to conditions: Homo sapiens. Format: functional. An outline of the steps:
as §1

In experiment [6] the test system is Breast carcinoma cell. As to the kind of experiment: Antiproliferative activity against patient derived inflammatory breast cancer cell spheroids assessed as reduction in cell viability at 2.5 uM incubated for 3 hrs by ki-67 staining based fluorescence microscopic analysis. Conditions: Homo sapiens. Format: functional. An outline of the steps:
as §1

Experiment [7] relates to Breast carcinoma cell. As to the kind of experiment: Cytotoxicity against patient derived inflammatory breast cancer cell spheroids assessed as increase in spheroid dissolution incubated for 24 hrs by propidium iodide/Acridine orange staining based dual-fluorescence viability assay. The class given is functional. As to conditions: Homo sapiens.
Experiment [8] concerns Breast carcinoma cell. As to the kind of experiment: Potency index, ratio of IC50 for taxol to IC50 for test compound for cytotoxicity against patient derived inflammatory breast cancer cell spheroids assessed as increase in spheroid dissolution incubated for 24 hrs by propidium iodide/Acridine orange staining based dual-fluorescence viability assay. Format: functional, Homo sapiens.

Active and inactive are the calls of the source. No cut-off for these calls is given here.

With `CC(C)=CCC12OC(C)(C)C3CC(C=C4C(=O)c5c(F)cc(F)cc5OC431)C2=O` (centres undefined), the Activity in the experiment on Breast carcinoma cell [1] was determined as 100%. In addition, in the experiment on Breast carcinoma cell [2], the half-inhibitory concentration (IC50) – broadly, the concentration at which inhibition is half-maximal – turned out to be 1120 nM. The outcome with Breast carcinoma cell [3], in the experiment on Breast carcinoma cell [4], in the experiment on Breast carcinoma cell [5] and in the experiment with Breast carcinoma cell [6] was Active.
`CC(C)=CCC[C@]1(C)C=Cc2c(O)c3c(c(CC=C(C)C)c2O1)O[C@]12C(=C[C@@H]4C[C@H]1C(C)(C)O[C@@]2(C/C=C(/C)C(=O)O)C4=O)C3=O` [GAMBOGIC ACID]: the IC50 in the experiment on Breast carcinoma cell [7] came out at 420 nM. For the same compound, the “Ratio IC50” value in the experiment with Breast carcinoma cell [8] stood at 20.
As for `CC(=O)O[C@H]1C(=O)[C@@]2(C)[C@H]([C@H](OC(=O)c3ccccc3)[C@]3(O)C[C@H](OC(=O)[C@H](O)[C@@H](NC(=O)c4ccccc4)c4ccccc4)C(C)=C1C3(C)C)[C@]1(OC(C)=O)CO[C@@H]1C[C@@H]2O` [PACLITAXEL], the half-maximal inhibitory concentration (IC50) in the experiment on Breast carcinoma cell [7] was determined as 7800 nM.
`COCCOCCOCCOc1cc(O)c2c(c1)OC13C(=CC4CC1C(C)(C)OC3(CC=C(C)C)C4=O)C2=O` (centres undefined): in the experiment on Breast carcinoma cell [1] (Homo sapiens), the outcome was Active.
On to `CC(C)=CCC12OC(C)(C)C3CC4(Oc5cc(F)cc(F)c5C(=O)C4=CC31)C2=O` (centres undefined), for which the Activity in the experiment on Breast carcinoma cell [1] is recorded as 100%. In the experiment on Breast carcinoma cell [2], the IC50 came out at 890 nM.
Taken in the same sequence, the figures for `CC(C)=CCC12OC(C)(C)C3CC(C=C4C(=O)c5ccccc5OC431)C2=O` (centres undefined) were 100% and 630 nM.
In the case of `CC(C)=CCC12OC(C)(C)C3CC(C=C4C(=O)c5c(O)cc(O)cc5OC431)C2=O` (centres undefined), the outcome in the experiment with Breast carcinoma cell [1] (Homo sapiens) was inactive.
In the case of `CC(C)=CCC12OC(C)(C)C3CC(C=C4C(=O)c5ccc(O)cc5OC431)C2=O` (centres undefined), the outcome with Breast carcinoma cell [1] (Homo sapiens) was inactive.
As to `CC(C)=CCC12OC(C)(C)C3CC(C=C4C(=O)C5=C(OC431)C(=O)C=CC5=O)C2=O` (centres undefined), in the experiment on Breast carcinoma cell [1] (Homo sapiens), the result was inactive.
For the compound `CC(C)=CCC12OC(C)(C)C3CC(C=C4C(=O)c5c(O)cccc5OC431)C2=O` (centres undefined), the half-inhibitory concentration (IC50) with Breast carcinoma cell [7] was 660 nM; with Breast carcinoma cell [2], 510 nM. Further, the Activity with Breast carcinoma cell [1] amounted to 100%. In addition, the outcome in the experiment on Breast carcinoma cell [3], in the experiment with Breast carcinoma cell [4], in the experiment on Breast carcinoma cell [5] and in the experiment with Breast carcinoma cell [6] was Active.
Take `COCCOCCOCCOc1cc(OCCOCCOCCOC)c2c(c1)OC13C(=CC4CC1C(C)(C)OC3(CC=C(C)C)C4=O)C2=O` (centres undefined): the result in the experiment with Breast carcinoma cell [1] (Homo sapiens) was Active.
In the case of `COCCOCCOCCOc1ccc2c(c1)OC13C(=CC4CC1C(C)(C)OC3(CC=C(C)C)C4=O)C2=O` (centres undefined), the result with Breast carcinoma cell [1] (Homo sapiens) was Active.
On the same count and under the same terms, with `COCCOCCOCCOc1cccc2c1C(=O)C1=CC3CC4C(C)(C)OC(CC=C(C)C)(C3=O)C14O2` (centres undefined) the entry was “Active”.
In the case of `COCOc1cc(O)c2c(c1)OC13C(=CC4CC1C(C)(C)OC3(CC=C(C)C)C4=O)C2=O` (centres undefined), the Activity in the experiment on Breast carcinoma cell [1] is 100%. The half-inhibitory concentration (IC50) with Breast carcinoma cell [2] was determined as 380 nM. The result in the experiment with Breast carcinoma cell [3], in the experiment on Breast carcinoma cell [4], with Breast carcinoma cell [5] and in the experiment on Breast carcinoma cell [6] was Active.
For the compound `COc1ccc(OC)c2c1OC13C(=CC4CC1C(C)(C)OC3(CC=C(C)C)C4=O)C2=O` (centres undefined), in the experiment with Breast carcinoma cell [1] (Homo sapiens), the outcome was inactive.
